In the library only some 4.7% were active in any assay of this set; here they are far more common.
NR3A LBD binder = modulators (binders) of human NR3A ligand-binding domain; 340,000 compounds, 2.5% hits; AID 1259313; NR3A LBD differential scanning fluorimetry, Tm shift; 0% = protein alone, 100% = glycine-bound protein; Tm shift relative to glycine control, % at 25 µM;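 active = melting temperature shift of at least 10% of the positive control shift, at one fixed dose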
MPTP block = permeability transition pore inhibition. isolated mouse mitochondria, Ca2+ swelling absorbance, 30 min. AID 602449. 360,000 compounds, 1.4% hits. inhibition, % at 10 µM;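 active = inhibition of 50% or more, scaled per plate between neutral and stimulator controls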
MT1-MMP act inh = MT1-MMP (human) activation inhibition. P50281. HT1080 RFP-PRO-GFP cells, GFP/RFP ratio fluorescence, overnight; percent of plate control window, DMSO zero. GFP/RFP ratio change, % at 20 µM. 360,000 compounds, 0.061% hits;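 active = GFP/RFP ratio change of at least 30% with cell ATP level not reduced by more than half and red fluorescence within 50% of control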
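Assay system: HT1080 RFP-PRO-GFP cells. Benchmarks: DMSO vehicle wells and RFP-L50D-GFP reporter cell wells. Times: overnight cell settling, then overnight compound exposure, 37 °C, 5% CO2. Compound: 20 µM single dose, 1% DMSO. Read-out basis: GFP/RFP fluorescence ratio.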
ADAM17 inh = inhibitors of human ADAM17; P78536; inhibition, % at 6.95 µM; recombinant ADAM17, EDANS/DABCYL FRET peptide cleavage; 370,000 compounds, 0.83% hits;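 active = inhibition above the mean of compounds lying between control limits plus 3 SD, set per campaign, cut at about 8.5% in these data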
SKN-1 inh = inhibitors of C. elegans SKN-1; C. elegans VP596 Pgst-4::GFP/RFP ratio, acrylamide-induced, 24 h; inhibition, % at 21.8 µM; 360,000 compounds, 0.49% hits; AID 624304;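 active = interference check ratio from 0.5 to 1.5 plus GFP to RFP signal ratio inhibition reaching or exceeding a fixed threshold, cut at about 30% in these data, passing the limit was not always enough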
ADAM10 inh = ADAM10 inhibition, QFRET primary screen | 370,000 compounds, 0.62% hits | inhibition, % at 7 µM | recombinant ADAM10, EDANS/DABCYL FRET peptide cleavage, 3 h | O14672 | AID 720582;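 active = inhibition above a per-campaign cutoff equal to the mean of compounds falling between control-based bounds plus 3 SD, cut at about 20% in these data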
Each line names hits and unclear results; the compound was inactive in the other large screens.

COc1ccc(NC(=O)Nc2sc(=S)n(C)c2C)cc1	NR3A LBD binder 24
NS(=O)(=O)c1ccc(N2N=C(c3ccc(Br)cc3)CC2c2ccc(F)cc2)cc1 (stereo not drawn)	NR3A LBD binder 39
Cc1ccc(NC(=O)C2CCN(C(=O)[C@@H]3Cc4ccccc4CN3)CC2)c(C)c1	none
O=[N+]([O-])c1ccc(NCCOc2ccccc2Cl)nc1	NR3A LBD binder 16
Fc1ccc(CNC(=S)NCc2ccccc2)cc1	none
CC(C)c1nc(SCC(=O)Nc2ccc([N+](=O)[O-])cc2Br)n[nH]1	NR3A LBD binder 10.7
CSc1cccc(NC(=S)NN(C)C)c1	none
CCC(C)CN1C(=O)CN(S(C)(=O)=O)CC1(C)C(=O)NC(C)C (stereo not drawn)	none (no result: NR3A LBD binder)
Cc1ccc(Nc2nc(NCCCN3CCOCC3)nc(N)c2[N+](=O)[O-])cc1	none
N#C/C(=C\c1c(Cl)cccc1Cl)c1nc2ccccc2[nH]1	none
CC(C)=NN/C(N)=N/C(=S)Nc1ccc(C)cc1	NR3A LBD binder 13
O=C(CCCCn1c(=O)c2ccccc2n(Cc2ccc(Cl)cc2)c1=O)NCc1ccco1	NR3A LBD binder 14
CC(=O)Nc1cccc(-c2csc(Nc3ccc(C)cn3)n2)c1	NR3A LBD binder 27
COc1cccc(-c2csc(Nc3ccc(Oc4ccccc4)cc3)n2)c1	none (no result: NR3A LBD binder)
COCCNC(=O)c1cc2c(s1)-c1ccc(Cl)cc1SC2	none
COc1ccc(NC(=O)COc2cc(C)cc(C)c2)cc1S(=O)(=O)N1CCCCC1	NR3A LBD binder 24
O=C(COC(=O)c1ccccc1O)Nc1ccc2ccccc2c1	NR3A LBD binder 15
COc1ccc(N/C=C/C(=O)c2ccc(C)cc2)c([N+](=O)[O-])c1	NR3A LBD binder 20
COc1ccc(NC(=O)Nc2ccc3nccnc3c2)cc1	none
Fc1ccc(Nc2ccnc(Nc3ccc(F)cc3)n2)cc1	NR3A LBD binder 55
Cc1cc(C)c2nc(SCc3ccc([N+](=O)[O-])cc3)nc(C)c2c1	none
COc1ccccc1C1CC(c2c(-c3ccccc3)c3cc(Cl)ccc3[nH]c2=O)=NN1S(C)(=O)=O (stereo not drawn)	NR3A LBD binder 25.4
CCc1cccc(C)c1NC(=O)COC(=O)Cc1ccccc1	none (no result: NR3A LBD binder)
O=C(Cn1ccccc1=O)c1ccc(Cl)cc1	none
O=C(O)CCSc1nc2ccc(Br)cc2[nH]1	NR3A LBD binder 13
Cc1ccc(S(=O)(=O)N2[C@@H](c3ccc(Cl)cc3)C(C(=O)O)=CC[C@H]2c2cccc(Cl)c2)cc1	none
O=C1NC(Cc2ccc(O)cc2)c2nc3ccc(F)cc3c(=O)n2-c2cc3ccccc3cc21 (stereo not drawn)	none (no result: NR3A LBD binder)
N#C/C(=C/c1ccc(CNC(=O)C(=O)Nc2cc(Cl)cc(Cl)c2)o1)C(=O)NCc1cccnc1	NR3A LBD binder 11.7
COc1ccc(CNCCS(=O)(=O)NN2CCOCC2)cc1	NR3A LBD binder 17
N=C1/C(=C\c2coc3ccccc3c2=O)C(=O)N=C2SC=CN12	none
O=c1oc2ccccc2cc1-c1nc2c(s1)CCc1ccccc1-2	none
CC(C)C[C@H](NC1(C(=O)NCCc2c[nH]c3ccccc23)CCOCC1)C(=O)NCCCc1ccccc1	none (no result: NR3A LBD binder, MPTP block, MT1-MMP act inh, SKN-1 inh)
CCOC(=O)c1c(NC(=O)c2ccno2)c2cc([N+](=O)[O-])ccc2n1C	none
Brc1ccc(C=Nc2ccc(Nc3ccccc3)cc2)s1	NR3A LBD binder 11.8, MT1-MMP act inh 48.9 (no result: ADAM17 inh, ADAM10 inh)
COc1ccccc1NC(=S)NCCc1ccc(Cl)cc1	none
COc1ccc(C2CC(O)(c3ccccc3)Oc3cc(OC)c(OC)c(OC)c32)cc1 (stereo not drawn)	none
COc1ccc(OC)c(-c2csc(NC(=O)CSc3ccc(Br)cc3)n2)c1	NR3A LBD binder 19
Cn1c(=O)c2c(ncn2CC(O)CNc2ccc(Br)cc2)n(C)c1=O (stereo not drawn)	NR3A LBD binder 23
O=C(Nc1ccc(Cl)cc1Cl)c1cccc(N2C(=O)C=CC2=O)c1	none

Screens from PubChem BioAssay.
